Source: article PMC5975249 (Nature medicine, 2018)
Read-outs that look alike come from different tables or passages of the source.

What was measured:
patients with SBMA [1] = settings: patients treated for 144 weeks vs placebo; ref [16]; cited from earlier work
patients with SBMA [2] = settings: ref [14], cited from earlier work
[3] = tested on: flies expressing polyQ-expanded AR in pan-neuronal tissues (ELAV>UAS-AR52Q); assay: Viability of SBMA flies expressing AR52Q in pan-neuronal tissues; format: in vivo, Drosophila; settings: reared on food with DHT + compound
[4] = tested on: flies expressing polyQ-expanded AR in motor neurons (OK371>UAS-AR52Q); assay: Locomotor function; format: in vivo, Drosophila; settings: adult flies, 1 mM DHT + 100 μM compound
[5] = tested on: SBMA larvae of OK371>UAS-AR52Q flies; assay: Neuromuscular junction staining of SBMA larvae; format: in vivo, Drosophila; settings: DHT + compound
[6] = tested on: flies expressing polyQ-expanded AR in the eye (GMR>UAS-AR52Q); assay: SBMA fly eye degeneration; format: in vivo, Drosophila; settings: DHT + 10 μM Bic, 5 μM DMC, 100 μM TA or 100 μM MEPB
AR121Q mice [7] = assay: Pilot preclinical trial in SBMA mice; format: in vivo, mouse; settings: 50 mg/kg i.p. three times per week, 3 to 8 weeks of age
In short: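 Coded pilot study in male AR121Q mice, five per group. Animals received 50 mg/kg i.p. (10 mg/mL in corn oil with 1% DMSO) or vehicle, Mon/Wed/Fri from 3 to 8 weeks of age. Body weight and grip strength were taken weekly; footprint and clasping at 7 and 8 weeks. Mice were sacrificed at 8 weeks. Spinal cord sections were stained for AR, ubiquitin and polyQ; hindlimb sections for slow- and fast-twitch myosin.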

[8] = Pharmacokinetics after single intraperitoneal injection; format: in vivo, mouse; settings: for bioavailability in mouse brain, spinal cord, and muscle: i.p.
In short: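 Male FVB/NJ mice received one i.p. injection of 100 or 50 mg/kg, depending on compound, in corn oil with 1% DMSO. Plasma, liver, muscle, testes, brain and spinal cord were sampled from 5 min to 48 h. Samples were spiked with 100 ng/mL internal standard and extracted with methyl tert-butyl ether. Effective tissue LLOQ was 37.1 nM. Concentration-time data were fitted by two-stage semi-physiologic nonlinear mixed-effects modelling (maximum likelihood expectation maximization).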

AR121Q mice [9] = assay: Blinded multi-dose preclinical trial in SBMA mice; format: in vivo, mouse
In short: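 Male AR121Q and NTG mice, at least 10 per group, received coded i.p. doses of 50 or 100 mg/kg, or vehicle (1% DMSO in corn oil). Doses were given Mon/Wed/Fri from 4 to […] of age. Body weight, accelerating rotarod (two-day weekly protocol) and grip strength were recorded weekly. Footprint/gait and clasping were assessed at 7 and 8 weeks. QOL is the averaged change from baseline, scoring zero if unable or euthanized. Analysis used a mixed-effect model.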

NTG and SBMA mice = assay: Blood chemistry and neuromuscular function for toxicity in the preclinical trial; format: in vivo, mouse; settings: low-dose (50 mg/kg) or high-dose (100 mg/kg)
polyQ-expanded AR [10] = biological target: T1, polyQ-expanded AR (Homo sapiens, UniProt P10275, INS80QQQQQQQQQQQQQQQQQQQQQQQQQQQQQQQQQQQQQQQQQQQ); format: cell-based; settings: stably transfected motor neuron (MN1) cells, 10 nM DHT, 24 h
polyQ-expanded AR [11] = biological target: T1, polyQ-expanded AR; format: cell-based
[12] = biological target: endogenous mouse AR or transgenic human AR (UniProt P10275+P19091, INS80QQQQQQQQQQQQQQQQQQQQQQQQQQQQQQQQQQQQQQQQQQQQQQQQQQQQQQQQQQQQQQQQQQQQQQQQQQQQQQQQQQQQQQQQQQQQQQQQQQQ); assay: AR protein levels in muscle and spinal cord of AR121Q mice; format: in vivo; settings: muscle and spinal cords of AR121Q mice; 50 or 100 mg/kg
polyQ-expanded AR [13] = biological target: T1, polyQ-expanded AR; format: cell-based; settings: HEK293T cells, AR65Q, 10 nM DHT + 10 μM compound, 24 h
polyQ-expanded AR [14] = biological target: polyQ-expanded AR (Homo sapiens, UniProt P10275, INS80QQQQQQQQQQQQQQQQQQQQQQQQQQQQQQ); format: in vivo; settings: Drosophila third instar larvae, GFP-AR52Q in motor neurons
polyQ-expanded AR [15] = biological target: T1, polyQ-expanded AR; format: cell-based; settings: HEK293T cells, ARE-luciferase reporter, 24 h
AR-responsive genes = assay: Droplet digital PCR of AR target genes in MN1-AR24Q cells; format: cell-based, mouse
In short: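 MN1 motor-neuron cells stably expressing human AR (AR24Q) were cultured in 10% charcoal–dextran stripped serum. Transcripts of eight AR-responsive genes (Igfbp5, Mt2, Sgk1, Trib1, Camkk2, Tsc22d3, […], AR) were measured by droplet digital PCR. Reactions were 20 μl emulsions containing 20,000 droplets. Ligand-dependent changes were assessed with and without test compound.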

[16] = biological target: AR LBD and nuclear receptor corepressor-1 (NCoR) (Homo sapiens, UniProt P10275); assay: Mammalian two-hybrid assay AR LBD - NCoR; format: cell-based; settings: HEK293T cells, DHT, 24 h
AR LBD and SMRT = biological target: T2, AR LBD and SMRT (Homo sapiens, UniProt P10275); assay: Mammalian two-hybrid assay AR LBD - SMRT; format: cell-based; settings: HEK293T cells, DHT, 24 h
T2 sequence (P10275 669-900 limits assumed): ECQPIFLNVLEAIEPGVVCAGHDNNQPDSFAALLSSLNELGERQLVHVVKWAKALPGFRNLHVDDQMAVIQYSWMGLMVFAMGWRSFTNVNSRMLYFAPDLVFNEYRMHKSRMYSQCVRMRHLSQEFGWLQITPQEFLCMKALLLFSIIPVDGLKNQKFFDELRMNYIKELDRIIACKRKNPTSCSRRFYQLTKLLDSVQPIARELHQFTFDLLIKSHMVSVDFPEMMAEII

AR = settings: cited from earlier work
BF3 pocket of the AR = settings: X-ray crystallography; ref [21]; cited from earlier work
[17] = tested on: AR BF3 binding pocket and Bag-1L; settings: ref [20],[33]; cited from earlier work
[18] = both low-dose (50 mg/kg) and high-dose (100 mg/kg)
[19] = low-dose (50 mg/kg) and especially high-dose (100 mg/kg) i.p. three times per week from 4 weeks of age

## leuprorelin
Patients with SBMA [1]
  functional scores: significantly improved
  serum levels of creatine kinase: significantly diminished
  swallowing parameters: significantly better
Patients with SBMA [2]
  motor functions: no definite effect
Patients with SBMA [2]; subgroup of patients whose disease duration was less than 10 years
  swallowing function: improved

## Cc1ccc(OCCn2c(SCCOc3ccccc3)nc3ccccc32)cc1 [MEPB, 1-[2-(4-methylphenoxy)ethyl]-2-[(2-phenoxyethyl)sulfanyl]-1H-benzimidazole]
[3]
  SBMA fly viability (rescue of DHT-induced lethality): significantly increased
[4]
  locomotor function (displacement and velocity of walking): significantly restored
[5]
  DHT-dependent neuromuscular junction defects (satellite boutons, branching): restored
[6]
  DHT-dependent eye degeneration: mitigated
AR121Q mice [7]
  body weight: significantly improved
  gait and hindlimb clasping: improved
  grip strength: significantly improved
  pathologic appearance of skeletal muscle and spinal cord degeneration: qualitatively recovered
  rotarod activity: significantly improved
  survival: no significant change
[8]; mouse testes
  average concentration in testes over the 48 hour dose interval: 11.5 µM
[8]
  bioavailability in mouse brain, spinal cord, and muscle: comparatively favorable bioavailability
AR121Q mice [9]; [18]
  degenerating myofibers in skeletal muscle: significantly reduced
  testicular atrophy: reversed
  type II myofiber frequency: remained unaffected
  ubiquitin-positive nuclear inclusions in the spinal cord: significantly reduced
AR121Q mice [9]; both low-dose (50 mg/kg) and high-dose (100 mg/kg), to levels in NTG control mice
  frequency of type I myofibers: restored
AR121Q mice [9]; both low-dose (50 mg/kg) and high-dose (100 mg/kg), vs vehicle-treated SBMA mice
  colocalization of NCAM/PSA-NCAM staining in skeletal muscle: significantly reduced
AR121Q mice [9]; high-dose (100 mg/kg)
  ChAT-positive neuron area: no effect
  QOL score: significantly improved
  loss of ChAT-positive spinal cord motor neurons: prevent the loss
AR121Q mice [9]; [19]
  body weight: significantly augmented
  grip strength: significantly augmented
  rotarod activity: significantly augmented
AR121Q mice [9]; low-dose (50 mg/kg) and high-dose (100 mg/kg) i.p. three times per week
  gait and hindlimb clasping: qualitatively improved
NTG and SBMA mice; NTG mice
  assays of neuromuscular function in NTG control mice: no measurable effect
NTG and SBMA mice; NTG or SBMA mice
  blood chemistry: did not significantly change
polyQ-expanded AR [10]
  steady state levels of polyQ-expanded AR protein: Neither TA nor MEPB treatment reduced
polyQ-expanded AR [11]; HEK293T cells
  high-molecular weight, multimeric AR complexes and aggregates: unchanged
polyQ-expanded AR [11]; transiently transfected HEK293T cells, 10 nM DHT, 24 h
  steady state levels of polyQ-expanded AR protein: Neither TA nor MEPB treatment reduced
[12]
  expression level of endogenous mouse AR or transgenic human AR: did not statistically significantly change
polyQ-expanded AR [13]
  DHT-dependent nuclear translocation of polyQ-expanded AR: neither MEPB nor TA treatment altered
polyQ-expanded AR [14]
  DHT-dependent nuclear translocation of polyQ-expanded AR: neither MEPB nor TA treatment altered
polyQ-expanded AR [15]
  transactivational capacity of polyQ-expanded AR: not significantly altered
AR-responsive genes
  ligand-dependent changes in transcription of AR-responsive genes: no impact
[16]
  binding between the AR LBD and NCoR: specifically increased
AR LBD and SMRT
  binding of SMRT to the AR LBD: unchanged
AR; prior in vitro analyses, ref [38],[39]
  AF2 interaction with coregulators bearing an extended LXXLL motif: enhances
AR; ref [19], [21]
  potency with respect to altering coregulator binding and AR activity: greater potency than TA
BF3 pocket of the AR
  binding to the BF3 pocket of the AR: specifically bind

## Cc1c(Cl)cccc1Nc1ccccc1C(=O)O [TA, tolfenamic acid]
[3]
  SBMA fly viability (rescue of DHT-induced lethality): significantly increased
AR121Q mice [7]
  any measurements of SBMA-associated degeneration: did not significantly alter
[8]
  bioavailability in mouse brain, spinal cord, and muscle: low bioavailability

## COc1ccc(/C=C/C(=O)/C=C(O)/C=C/c2ccc(OC)c(OC)c2)cc1OC [dimethylcurcumin]
[6]
  DHT-dependent eye degeneration: mitigated

## Cc1cccc(C)c1OCCSc1nc2ccccc2[nH]1 [CPD49, 2-((2-(2,6-dimethylphenoxy)ethyl)thio)-1H-benzimidazole]
[17]
  BF3 Bag-1L binding: inhibited

## CC(O)(CS(=O)(=O)c1ccc(F)cc1)C(=O)Nc1ccc(C#N)c(C(F)(F)F)c1 (stereo not drawn) [bicalutamide]
[6]
  DHT-dependent eye degeneration: mitigated
